According to ChEMBL document CHEMBL3120121, “Insights on pregnane-X-receptor modulation. Natural and semisynthetic steroids from Theonella marine sponges” (Eur J Med Chem, 2014):

Legend:
Format in all cases: cell-based
[1] = biological target: T1, Nuclear receptor subfamily 1 group I member 2 (Homo sapiens, UniProt O75469); assay: Partial agonist activity at human full-length PXR transfected in human HepG2 cells co-transfected with RXR assessed as reversal of rifaximin-induced transactivation at 50 uM after 18 hrs by luciferase reporter gene assay; conditions: hepg2, 18 h
T1 sequence (O75469 whole entry): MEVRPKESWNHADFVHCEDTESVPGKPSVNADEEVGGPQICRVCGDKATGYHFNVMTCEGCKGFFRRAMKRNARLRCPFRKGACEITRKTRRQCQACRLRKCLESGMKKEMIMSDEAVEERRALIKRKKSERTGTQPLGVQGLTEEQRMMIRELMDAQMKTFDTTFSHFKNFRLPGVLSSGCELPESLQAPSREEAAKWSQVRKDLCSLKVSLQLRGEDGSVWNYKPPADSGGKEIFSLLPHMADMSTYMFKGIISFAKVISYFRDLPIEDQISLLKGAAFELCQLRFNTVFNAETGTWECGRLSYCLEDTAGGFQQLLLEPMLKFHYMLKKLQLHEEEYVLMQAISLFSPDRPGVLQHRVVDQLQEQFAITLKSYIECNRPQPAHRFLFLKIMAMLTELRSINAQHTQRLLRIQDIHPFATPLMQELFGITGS
Outline: (§1)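 HepG2 cells cotransfected with pSG5-hPXRT1, pSG5-RXR, pCMV-βgal and pGL3(henance)PXRE reporter. At 24 h post-transfection, primed 18 h with compound at 50 plus rifaximin at 10 (antagonist mode). Luciferase luminescence measured in lysates and normalized to β-galactosidase activity. Significance p < 0.05 vs rifaximin.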

[2] = biological target: T1, Nuclear receptor subfamily 1 group I member 2; assay: Agonist activity at human full-length PXR transfected in human HepG2 cells co-transfected with pSG5-RXR assessed as induction of transactivation by dual-luciferase reporter gene assay; conditions: for Activity: human, hepg2
Outline: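 HepG2 cells grown at 37 °C in MEM with Earle's salts, 10% FBS, 1% L-glutamine, 1% penicillin/streptomycin, seeded at 5 × 10^4 cells/well. Cotransfected with pSG5-hPXRT1, pSG5-RXR, pGL4.70-Renilla and pGL3(henance)PXRE reporter. Treated with rising concentrations (1, 10, 50) with rifaximin as positive control. Dual-luciferase readout; firefly RLU divided by Renilla RLU; EC50 from concentration–response curve.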

[3] = biological target: T1, Nuclear receptor subfamily 1 group I member 2; assay: Antagonist activity at human full-length PXR transfected in human HepG2 cells co-transfected with pSG5-RXR assessed as reversal of rifaximin-induced transactivation at 10 to 25 uM after 18 hrs by luciferase reporter gene assay; conditions: hepg2, 18 h
Outline: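 Dose–response antagonism test in a luciferase reporter assay: transfected HepG2 cells received compound at 10, 25 or 50 together with rifaximin 10 to assess reversal of rifaximin-driven PXR transactivation.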

[4] = biological target: T1, Nuclear receptor subfamily 1 group I member 2; assay: Antagonist activity at human full-length PXR transfected in human HepG2 cells co-transfected with pSG5-RXR assessed as reversal of rifaximin-induced transactivation at 50 uM after 18 hrs by luciferase reporter gene assay; conditions: hepg2, 18 h; outline: as §1

SMILES: C=C1[C@@H](O)CC[C@@]2(C)[C@H]1CCC1=C3CC[C@H]([C@H](C)CCC=C(C)C)[C@@]3(C)CC[C@@H]12
- Activity [1]: Active
- EC50 [2]: 21 µM
- Activity [2]: Dose-dependent effect

SMILES: CC(C)[C@H](C)CC[C@@H](C)[C@H]1CCC2=C3CC[C@H]4[C@@H](C)[C@@H](O)CC[C@]4(C)[C@H]3CC[C@@]21C
- Activity [3]: Not Active
- Activity [1]: Active
- Activity [4]: Active

SMILES: CC(C)[C@H](C)CC[C@@H](C)[C@H]1CCC2=C3CC[C@H]4[C@H](C)[C@H](O)CC[C@]4(C)[C@H]3CC[C@@]21C
- Activity [1]: Active
- EC50 [2]: 18 µM
- Activity [2]: Dose-dependent effect
